Measurements reported in ChEMBL document CHEMBL3352597, “Heck products of parthenolide and melampomagnolide-B as anticancer modulators that modify cell cycle progression” (Eur J Med Chem, 2014).
Active and inactive are the calls of the source. The rule behind the calls is not given here.

Tests used:
[1] = Anticancer activity against human BT549 cells assessed as growth inhibition at 10^-5 M; format: functional; conditions: BT-549, read-out: GI
In short: (§1)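 NCI-60 human tumour cell line panel screened at a single concentration of 10^-5 M; value is percent growth inhibition relative to untreated growth.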

Oocyte = experiment: Induction of immature stage VI Xenopus oocyte maturation assessed as spontaneous maturation measured as germinal vesicle (nuclear) breakdown at 100 uM after overnight incubation; format: functional, cell-based
In short: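 Isolated Xenopus oocytes (20 per well) incubated overnight with compound in DMSO at 100 μM final, no progesterone. The next morning, GVBD is scored as a white spot at the animal pole. Rate is expressed relative to DMSO controls, where 2.0 means spontaneous maturation.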

CCRF-CEM = experiment: Anticancer activity against human CCRF-CEM cells assessed as growth inhibition at 10^-5 M; format: functional; conditions: read-out: GI; in short: as §1

C[C@@]12CC/C=C(/CO)CC[C@@H]3/C(=C\c4ccccc4Br)C(=O)O[C@@H]3[C@@H]1O2
inhibition of growth at 10 µM [1]: 24.2%
Activity (Oocyte): Active
inhibition of growth at 10 µM (CCRF-CEM): 28.5%
